Source: the M2OR odorant receptor database
Positions count from the first letter of the chain named.

Key:
Details in all cases: stereoisomer not certain
O1440 = system: T1, O1440
T1 sequence (whole entry): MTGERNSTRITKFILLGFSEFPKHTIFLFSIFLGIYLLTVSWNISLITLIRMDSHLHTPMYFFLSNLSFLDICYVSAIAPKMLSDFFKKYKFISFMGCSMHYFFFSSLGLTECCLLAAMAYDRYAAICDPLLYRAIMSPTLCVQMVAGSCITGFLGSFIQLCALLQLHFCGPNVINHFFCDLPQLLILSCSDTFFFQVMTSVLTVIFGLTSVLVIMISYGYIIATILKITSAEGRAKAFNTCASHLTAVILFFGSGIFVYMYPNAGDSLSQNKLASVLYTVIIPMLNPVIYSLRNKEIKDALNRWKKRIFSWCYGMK
In short: (§1)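 Each entry records the cell line, G-protein, co-transfected protein and tags used. Methods varied with the source, often transient luciferase assays in mammalian cell lines. A receptor–molecule pair is called responsive (active) if the original authors judged its signal statistically different from baseline and non-responsive (inactive) otherwise.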

O13C8 A19D = system: T2, O13C8 A19D
T2 sequence (whole entry): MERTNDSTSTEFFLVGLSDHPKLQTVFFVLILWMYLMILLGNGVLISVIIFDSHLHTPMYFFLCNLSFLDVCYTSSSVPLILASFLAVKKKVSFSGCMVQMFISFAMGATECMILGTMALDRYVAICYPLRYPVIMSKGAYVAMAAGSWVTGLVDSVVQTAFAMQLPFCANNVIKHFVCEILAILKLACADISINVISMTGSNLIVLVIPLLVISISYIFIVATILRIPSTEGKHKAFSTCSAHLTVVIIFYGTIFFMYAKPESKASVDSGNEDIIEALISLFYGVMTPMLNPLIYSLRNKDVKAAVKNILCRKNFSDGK
In short: as §1

O13C9 H17L V19G L23H = system: T3, O13C9 H17L V19G L23H
T3 sequence (whole entry): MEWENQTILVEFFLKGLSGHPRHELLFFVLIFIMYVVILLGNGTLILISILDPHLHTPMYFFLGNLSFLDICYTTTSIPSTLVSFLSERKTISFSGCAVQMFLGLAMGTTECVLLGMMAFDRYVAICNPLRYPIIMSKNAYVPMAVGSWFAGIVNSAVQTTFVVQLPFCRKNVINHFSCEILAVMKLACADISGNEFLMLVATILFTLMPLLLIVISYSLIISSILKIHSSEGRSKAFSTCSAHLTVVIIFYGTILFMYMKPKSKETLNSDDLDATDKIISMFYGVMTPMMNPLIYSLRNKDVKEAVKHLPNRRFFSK
In short: as §1

O13C9 Q6H = system: T4, O13C9 Q6H
T4 sequence (whole entry): T3 sequence (whole entry) with Q6H, L17H, G19V, H23L
In short: as §1

O13F1 F18S T254M = system: T5, O13F1 F18S T254M
T5 sequence (whole entry): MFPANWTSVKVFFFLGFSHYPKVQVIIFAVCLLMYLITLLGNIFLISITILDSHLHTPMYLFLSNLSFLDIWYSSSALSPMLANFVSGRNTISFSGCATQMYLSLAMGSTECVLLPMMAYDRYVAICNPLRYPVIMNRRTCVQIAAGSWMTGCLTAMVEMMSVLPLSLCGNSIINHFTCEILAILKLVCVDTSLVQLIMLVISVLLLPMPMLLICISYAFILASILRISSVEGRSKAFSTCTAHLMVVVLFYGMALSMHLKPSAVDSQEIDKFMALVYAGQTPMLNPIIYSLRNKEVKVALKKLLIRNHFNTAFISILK
In short: as §1

O13F1 F18S = system: T6, O13F1 F18S
T6 sequence (whole entry): T5 sequence (whole entry) with M254T
In short: as §1

O13G1 K46I M146L = system: T7, O13G1 K46I M146L
T7 sequence (whole entry): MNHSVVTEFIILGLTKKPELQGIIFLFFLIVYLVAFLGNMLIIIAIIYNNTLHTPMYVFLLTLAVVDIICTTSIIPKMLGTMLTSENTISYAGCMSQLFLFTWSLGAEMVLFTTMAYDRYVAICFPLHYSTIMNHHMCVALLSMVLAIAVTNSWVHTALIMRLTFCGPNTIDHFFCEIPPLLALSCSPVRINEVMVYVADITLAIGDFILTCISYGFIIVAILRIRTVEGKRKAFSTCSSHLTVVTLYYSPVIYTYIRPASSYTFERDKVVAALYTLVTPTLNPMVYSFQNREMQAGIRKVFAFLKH
In short: as §1

O13G1 = system: T8, O13G1
T8 sequence (whole entry): T7 sequence (whole entry) with I46K, I132V, L146M
In short: as §1

O13H1 Y266S = system: T9, O13H1 Y266S
T9 sequence (whole entry): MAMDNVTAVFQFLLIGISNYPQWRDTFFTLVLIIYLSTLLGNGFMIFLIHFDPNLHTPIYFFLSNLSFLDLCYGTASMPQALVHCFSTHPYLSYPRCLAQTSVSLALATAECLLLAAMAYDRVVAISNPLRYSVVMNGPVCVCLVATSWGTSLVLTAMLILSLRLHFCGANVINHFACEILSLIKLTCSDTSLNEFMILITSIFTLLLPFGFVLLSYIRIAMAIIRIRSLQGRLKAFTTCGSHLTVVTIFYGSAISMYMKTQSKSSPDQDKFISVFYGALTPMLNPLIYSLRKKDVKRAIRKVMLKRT
In short: as §1

O13J1 = system: T10, O13J1
T10 sequence (whole entry): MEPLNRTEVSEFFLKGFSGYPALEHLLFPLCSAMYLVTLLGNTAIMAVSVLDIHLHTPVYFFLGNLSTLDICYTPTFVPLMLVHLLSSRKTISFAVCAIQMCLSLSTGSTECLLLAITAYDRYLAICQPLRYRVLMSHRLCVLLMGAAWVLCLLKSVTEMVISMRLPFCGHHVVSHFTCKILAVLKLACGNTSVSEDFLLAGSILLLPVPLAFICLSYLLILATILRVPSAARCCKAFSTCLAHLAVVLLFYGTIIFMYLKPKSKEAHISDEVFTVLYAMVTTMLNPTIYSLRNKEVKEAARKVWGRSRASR
In short: as §1

Measured: odorant receptor agonist call

CC1CC=CCCCCCCCCCC(=O)C1 (centres undefined)
active: O1440

Cc1cnc(C)c(C)n1
not listed: O1440
inactive: all other assays above

O=C1CCCCCCCCCCCCCC1
active: O1440

C1CCCCCCCCCCCCCC1
inactive: O1440

CC1C(C)(C)C2=C(C(=O)CCC2)C1(C)C (centres undefined)
inactive: O1440

CC1CC=CCCCCCCCCC(=O)C1 (centres undefined)
active: O1440

CCCC(S)CCOC(C)=O (centres undefined)
not listed: O1440
inactive: all other assays above

OC1CCCCCCCCCCCCCC1
active: O1440

O=C1CCCC=CCCCCCCCCCC1
active: O1440

CC1CCCCCCCCCCCCC(=O)C1 (centres undefined)
active: O1440

O=C1C=CCCCCCCCCCCCCO1
active: O1440

O=C1CCCCCCCCCC1
inactive: O1440

CC1=C(O)C(=O)C(C)O1 (centres undefined)
not listed: O1440
inactive: all other assays above

CC1CCCCCCCCCCCC(=O)C1 (centres undefined)
active: O1440

CC1=NC(C)C(C)S1 (centres undefined)
not listed: O1440
inactive: all other assays above

CC1=C(O)C(=O)OC1C (centres undefined)
not listed: O1440
inactive: all other assays above

O=C1CCCCCCC=CCCCCCCC1
active: O1440

CCC1OC(C)=C(O)C1=O (centres undefined)
not listed: O1440
inactive: all other assays above

O=C1CCCCCCCCC1
inactive: O1440

CCCCCCCC(=O)CCCCCCC
inactive: O1440

CCCCCCCCCCCCCC(C)=O
inactive: O1440

O=C1CCCCCC=CCCCCCCCCO1
active: O1440

CCC1OC(=O)C(O)=C1C (centres undefined)
not listed: O1440
inactive: all other assays above

CC(=O)c1c(C)c([N+](=O)[O-])c(C(C)(C)C)c([N+](=O)[O-])c1C
active: O1440

CCCCCCC=CCCC=O
not listed: O1440 | O13F1 F18S T254M
inactive: all other assays above

CCC(=O)OCC(C)(C)OC(C)C1CCCC(C)(C)C1 (centres undefined)
inactive: O1440
